Source: ChEMBL document CHEMBL1153420, “Discovery of novel 1-azoniabicyclo[2.2.2]octane muscarinic acetylcholine receptor antagonists” (J Med Chem, 2009)
Calls of active or inactive are those of the source. The calls are words filed in the database; no cut-off is given here.

What was measured:
[1] = molecular target: T1, Muscarinic acetylcholine receptor M3 (Homo sapiens, UniProt P20309); assay: Antagonist activity at human cloned muscarinic M3 receptor expressed in CHO cells assessed as inhibition of acetylcholine-induced calcium mobilization by FLIPR assay; type: functional, cell-based
Target sequence in this assay (P20309 whole entry): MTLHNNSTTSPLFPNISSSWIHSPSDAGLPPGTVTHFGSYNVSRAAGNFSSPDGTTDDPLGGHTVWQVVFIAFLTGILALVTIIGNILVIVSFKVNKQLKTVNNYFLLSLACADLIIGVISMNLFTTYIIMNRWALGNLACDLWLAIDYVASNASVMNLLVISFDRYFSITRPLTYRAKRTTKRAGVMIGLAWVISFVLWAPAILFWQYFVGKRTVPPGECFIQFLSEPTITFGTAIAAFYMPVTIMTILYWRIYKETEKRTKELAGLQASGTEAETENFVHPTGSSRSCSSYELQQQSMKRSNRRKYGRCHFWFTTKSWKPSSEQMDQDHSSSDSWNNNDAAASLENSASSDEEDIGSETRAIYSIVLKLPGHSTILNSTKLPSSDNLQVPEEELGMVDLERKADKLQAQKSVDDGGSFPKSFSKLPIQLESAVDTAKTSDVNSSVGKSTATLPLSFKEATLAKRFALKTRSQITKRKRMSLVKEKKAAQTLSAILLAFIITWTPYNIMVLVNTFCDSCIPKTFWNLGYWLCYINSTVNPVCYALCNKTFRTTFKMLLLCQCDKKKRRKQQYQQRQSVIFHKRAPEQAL

[2] = molecular target: T1, Muscarinic acetylcholine receptor M3; assay: Antagonist activity at human cloned muscarinic M3 receptor expressed in CHO cells assessed as inhibition of acetylcholine-induced calcium mobilization by single concentration kinetic based-FLIPR assay; type: functional, cell-based; conditions: read-out: pA2 (converted)
Target sequence in this assay (P20309 whole entry): as above

Mus musculus [3] = assay: Inhibition of methacholine-induced bronchoconstriction in intranasally single dosed conscious BALB/c mouse by plethysmography; type: functional
Mus musculus [4] = assay: Inhibition of methacholine-induced bronchoconstriction in intranasally single dosed conscious BALB/c mouse assessed as time to 50% loss of maximum protection at 0.05 ug by plethysmography; type: functional
Procedure, shortened: (§1)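 Conscious mice dosed intranasally in 50 µL vehicle (10% DMSO), then methacholine challenge; barometric plethysmography measured enhanced pause (Penh) at times from 15 min to 96 h after dosing; duration taken as time to 50% loss of maximum protection.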

[5] = molecular target: T2, Muscarinic acetylcholine receptor M1 (Homo sapiens, UniProt P11229); assay: Antagonist activity at human cloned muscarinic M1 receptor expressed in CHO cells assessed as inhibition of acetylcholine-induced calcium mobilization by single concentration kinetic based-FLIPR assay; type: functional, cell-based; conditions: read-out: pA2 (converted)
T2 sequence (P11229 whole entry): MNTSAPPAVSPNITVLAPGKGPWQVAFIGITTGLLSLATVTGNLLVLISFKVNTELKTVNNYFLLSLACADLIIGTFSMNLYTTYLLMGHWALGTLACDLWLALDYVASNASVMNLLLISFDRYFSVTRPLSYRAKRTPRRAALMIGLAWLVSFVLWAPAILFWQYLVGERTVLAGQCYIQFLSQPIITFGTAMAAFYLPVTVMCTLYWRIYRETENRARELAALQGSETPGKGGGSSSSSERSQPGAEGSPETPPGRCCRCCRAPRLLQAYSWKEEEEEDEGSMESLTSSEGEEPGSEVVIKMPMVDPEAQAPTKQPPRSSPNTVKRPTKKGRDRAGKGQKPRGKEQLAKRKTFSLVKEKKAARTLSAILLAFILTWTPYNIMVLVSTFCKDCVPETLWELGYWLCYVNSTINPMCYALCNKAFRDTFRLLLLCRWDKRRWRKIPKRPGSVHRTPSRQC

[6] = molecular target: T3, Muscarinic acetylcholine receptor M2 (Homo sapiens, UniProt P08172); assay: Antagonist activity at human cloned muscarinic M2 receptor expressed in CHO cells assessed as inhibition of acetylcholine-induced calcium mobilization by single concentration kinetic based-FLIPR assay; type: functional, cell-based; conditions: read-out: pA2 (converted)
T3 sequence (P08172 whole entry): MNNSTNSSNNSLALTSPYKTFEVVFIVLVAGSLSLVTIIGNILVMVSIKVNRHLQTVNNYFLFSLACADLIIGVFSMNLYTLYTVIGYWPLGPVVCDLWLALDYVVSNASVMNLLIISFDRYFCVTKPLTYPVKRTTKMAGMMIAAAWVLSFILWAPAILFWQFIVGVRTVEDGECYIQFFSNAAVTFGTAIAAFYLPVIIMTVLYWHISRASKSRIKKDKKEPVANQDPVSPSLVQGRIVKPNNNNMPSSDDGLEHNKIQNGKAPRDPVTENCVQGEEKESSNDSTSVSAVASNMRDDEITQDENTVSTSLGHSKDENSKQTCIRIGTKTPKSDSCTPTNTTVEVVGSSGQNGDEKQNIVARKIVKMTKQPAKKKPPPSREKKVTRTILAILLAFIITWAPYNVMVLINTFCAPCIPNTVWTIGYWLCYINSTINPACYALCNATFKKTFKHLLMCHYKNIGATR

[7] = Clearance in rat plasma at 0.5 mg/kg, iv; type: ADME, organism-based; set-up: dose 0.5 mg/kg, route intravenous
Procedure, shortened: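 Rats received a single intravenous dose of 0.5 mg/kg; systemic plasma clearance was reported in ml/min/kg.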

[8] = molecular target: T1, Muscarinic acetylcholine receptor M3; assay: Antagonist activity at human muscarinic M3 receptor assessed as offset time for 50% of carbachol-induced human bronchus contraction to return at 10 nM; type: functional
Procedure, shortened: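 Human bronchial strips (primary, secondary or tertiary airways, obtained at autopsy) were mounted in organ baths on force-displacement transducers. Strips were preincubated 2 h with 10 nM antagonist, then given increasing carbachol to […]. Antagonist was then removed and tissue superfused with carbachol-containing buffer while tension recovery was tracked. The result is minutes to 50% reversal of blockade (off t50).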
Target sequence in this assay (P20309 whole entry, looked up): as the sequence (P20309 whole entry) above

[9] = molecular target: T2, Muscarinic acetylcholine receptor M1; assay: Displacement of [3H]N-methyl scopolamine from human cloned muscarinic M1 receptor expressed in CHO cells coexpressing Gqi5 by scintillation proximity assay; type: cell-based
Procedure, shortened: (§2)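 Scintillation proximity assay on membranes from CHO cells expressing human M1, M2 or M3 receptors, competing against 0.5 nM [3H]-N-methyl scopolamine; Ki reported as mean of three independent assays.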

[10] = molecular target: T3, Muscarinic acetylcholine receptor M2; assay: Displacement of [3H]N-methyl scopolamine from human cloned muscarinic M2 receptor expressed in CHO cells coexpressing Gqi5 by scintillation proximity assay; type: cell-based; procedure, shortened: as §2
[11] = molecular target: T1, Muscarinic acetylcholine receptor M3; assay: Antagonist activity at human cloned muscarinic M3 receptor expressed in CHO cells assessed as reversible inhibition of acetylcholine-induced calcium mobilization for 90 mins measured after 180 mins of washout period by FLIPR assay; type: functional, cell-based
Procedure, shortened: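 CHO cells expressing cloned human M3 receptors were incubated 90 min with vehicle or 1.0, 10 or 100 nM compound, then washed out for 180 min with 18 buffer changes. Cells were then stimulated with ACh, and calcium mobilization was read by FLIPR. Reversibility was judged from ACh concentration-response curves against no-drug levels.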
Target sequence in this assay (P20309 whole entry, looked up): as the sequence (P20309 whole entry) above

[12] = molecular target: T1, Muscarinic acetylcholine receptor M3; assay: Antagonist activity at human muscarinic M3 receptor assessed as inhibition of carbachol-induced bronchus contraction; type: functional; conditions: read-out: pA2 (converted)
Target sequence in this assay (P20309 whole entry): as the sequence (P20309 whole entry) above

Mus musculus [13] = assay: Inhibition of methacholine-induced bronchoconstriction in intranasally single dosed conscious BALB/c mouse assessed as time to 50% loss of maximum protection at 0.5 ug by plethysmography; type: functional; procedure, shortened: as §1
[14] = Clearance in rat plasma at 3.5 mg/kg, iv; type: ADME, organism-based; set-up: dose 3.5 mg/kg, route intravenous
Procedure, shortened: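 Systemic plasma clearance in rat after intravenous dosing.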

[15] = molecular target: T1, Muscarinic acetylcholine receptor M3; assay: Displacement of [3H]N-methyl scopolamine from human cloned muscarinic M3 receptor expressed in CHO cells coexpressing Gqi5 by scintillation proximity assay; type: cell-based
Target sequence in this assay (P20309 whole entry): as the sequence (P20309 whole entry) above

Row | SMILES | IC50 [1] | Kb [2] | other results
1 | COc1ccc(C(O)(c2ccc(OC)cc2)C23CC[N+](CCOCc4ccccc4)(CC2)CC3)cc1 | 36 nM |  | 
2 | OC(c1ccc(F)cc1)(c1ccc(F)cc1)C12CC[N+](CCOCc3ccccc3)(CC1)CC2 | < 10 nM | 0.0631 nM | 
3 | CC(C)(C)c1ccc(COCC[N+]23CCC(C(O)(c4ccccc4)c4ccccc4)(CC2)CC3)cc1 | 39 nM |  | 
4 | OC(c1ccccc1)(c1ccccc1)C12CC[N+](CCOCc3ccccc3)(CC1)C2 | < 10 nM | 0.398 nM | 
5 | OC(c1ccccc1)(c1ccccc1)C1C[N+]2(CCc3ccccc3)CCC1CC2 (stereo not drawn) | 2820 nM |  | 
6 | COCC[N+]12CCC(C(O)(c3ccccc3)c3ccccc3)(CC1)CC2 | 30 nM |  | 
7 | OCCC[N+]12CCC(C(O)(c3ccccc3)c3ccccc3)(CC1)CC2 | 29500 nM |  | 
8 | OC(c1ccccc1)(c1ccccc1)C12CC[N+](CCc3ccccc3)(CC1)CC2 | 87 nM |  | 
9 | OC(c1ccccc1)(c1ccccc1)C12CCN(CC1)CC2 | 1070 nM |  | 
10 | OC(c1ccccc1)(c1ccccc1)C12CC[N+](CCCCCOc3ccccc3)(CC1)CC2 | 306 nM |  | 
11 | Cc1cccc(COCC[N+]23CCC(C(O)(c4ccccc4)c4ccccc4)(CC2)CC3)c1 | < 10 nM | 0.1 nM | 
12 | OC(c1ccccc1)(c1ccccc1)C12CC[N+](CCOCc3ccccc3Br)(CC1)CC2 | 22 nM | 3.16 nM | 
13 | OC(c1ccccc1)(c1ccccc1)C12CC[N+](CCOCc3ccc(Br)cc3)(CC1)CC2 | < 10 nM | 0.0398 nM | 
14 | OC(c1ccccc1)(c1ccccc1)C12CC[N+](CCOCc3ccc(Cl)cc3)(CC1)CC2 | < 10 nM | 0.0631 nM | 
15 | Cc1ccccc1COCC[N+]12CCC(C(O)(c3ccccc3)c3ccccc3)(CC1)CC2 | 13 nM | 3.98 nM | 
16 | N#Cc1ccc(COCC[N+]23CCC(C(O)(c4ccccc4)c4ccccc4)(CC2)CC3)cc1 | < 10 nM | 0.398 nM | 
17 | OC(c1ccccc1)(c1ccccc1)C12CC[N+](CCOCc3cccc(F)c3)(CC1)CC2 | < 10 nM | 0.0251 nM | 
18 | OC(c1ccccc1)(c1ccccc1)C12CC[N+](CCOCc3ccccc3F)(CC1)CC2 | < 10 nM | 0.0398 nM | 
19 | CCCC[N+]12CCC(C(O)(c3ccccc3)c3ccccc3)(CC1)CC2 | 135 nM |  | 
20 | COc1cccc(COCC[N+]23CCC(C(O)(c4ccccc4)c4ccccc4)(CC2)CC3)c1 | < 10 nM | 2 nM | 
21 | OC(c1ccccc1)(c1ccccc1)C12CC[N+](CCOCc3cccc(Br)c3)(CC1)CC2 | < 10 nM | 0.126 nM | 
22 | OC(c1ccccc1)(c1ccccc1)C12CC[N+](CCCCOc3ccccc3)(CC1)CC2 | 9.5 nM | 10 nM | 

Row | SMILES | IC50 [1] | Kb [2] | other results
23 | Cc1ccc(COCC[N+]23CCC(C(O)(c4ccccc4)c4ccccc4)(CC2)CC3)cc1 | < 10 nM | 0.0398 nM | 
24 | OC(c1ccccc1)(c1ccccc1)C12CC[N+](CCOc3ccccc3)(CC1)CC2 | < 10 nM | 0.794 nM | 
25 | N#CC(c1ccccc1)(c1ccccc1)C12CC[N+](CCOCc3ccccc3)(CC1)C2 | < 10 nM | 0.501 nM | 
26 | NCC[N+]12CCC(C(O)(c3ccccc3)c3ccccc3)(CC1)CC2 | 850 nM | 0.398 nM | 
27 | OC(c1ccccc1)(c1ccccc1)C12CC[N+](CCOCc3ccc(F)cc3)(CC1)CC2 | < 10 nM | 0.0794 nM | 
28 | OC(CC1CN2CCC1CC2)(c1ccccc1)c1ccccc1 (stereo not drawn) | 145 nM |  | 
29 | OC(c1cccc(F)c1)(c1cccc(F)c1)C12CC[N+](CCOCc3ccccc3)(CC1)CC2 | < 10 nM | 0.251 nM | 
30 | CCC[N+]12CCC(C(O)(c3ccccc3)c3ccccc3)(CC1)CC2 | 208 nM |  | 
31 | COCCC[N+]12CCC(C(O)(c3ccccc3)c3ccccc3)(CC1)CC2 | 829 nM |  | 
32 | OC(c1ccccc1)(c1ccccc1)C1CN2CCC1CC2 (stereo not drawn) | 1100 nM |  | 
33 | C[N+]12CCC(C(O)(c3ccccc3)c3ccccc3)(CC1)CC2 | 935 nM |  | 
34 | N#Cc1ccccc1COCC[N+]12CCC(C(O)(c3ccccc3)c3ccccc3)(CC1)CC2 | 5400 nM |  | 
35 | OC(CC1C[N+]2(CCc3ccccc3)CCC1CC2)(c1ccccc1)c1ccccc1 (stereo not drawn) | 122 nM |  | 
36 | OC(c1ccccc1)(c1ccccc1)C12CC[N+](CCOCc3ccccc3)(CC1)CC2.[Br-] [UMECLIDINIUM BROMIDE] |  |  | ED50 (Mus musculus [3]): 0.02 µg; Activity (Mus musculus [4]): >48 h; Kb [5]: 0.316 nM; Kb [6]: 0.0316 nM; clearance [7]: 92 mL/min/kg; Activity [8]: 145 min; Ki [9]: 0.16 nM; Ki [10]: 0.15 nM; Activity [11]: Active
37 | Cc1ccc(C(O)(c2ccc(C)cc2)C23CC[N+](CCOCc4ccccc4)(CC2)CC3)cc1 | 12 nM |  | 
38 | OC(c1ccccc1)(c1ccccc1)C12CC[N+](CC3CC3)(CC1)CC2 | 1960 nM |  | 
39 | CC[N+]12CCC(C(O)(c3ccccc3)c3ccccc3)(CC1)CC2 | 104 nM |  | 
40 | OCC[N+]12CCC(C(O)(c3ccccc3)c3ccccc3)(CC1)CC2 | 486 nM |  | 
41 | OC(c1ccccc1)(c1ccccc1)C1CC2CCN1CC2 (stereo not drawn) | 6600 nM |  | 
42 | OC(c1ccccc1)(c1ccccc1)C12CC[N+](CCCOc3ccccc3)(CC1)CC2.[Br-] | < 10 nM |  | Kb [12]: 1.26 nM; ED50 (Mus musculus [3]): 0.08 µg; Activity (Mus musculus [13]): 34 h; Kb [5]: 3.16 nM; Kb [6]: 1.26 nM; clearance [14]: 37 mL/min/kg; Activity [8]: 57 min; Ki [9]: 0.64 nM; Ki [10]: 0.94 nM; Ki [15]: 0.13 nM; Activity [11]: inactive
43 | OC(c1ccccc1)(c1ccccc1)C12CC[N+](CCCCc3ccccc3)(CC1)CC2 | < 10 nM | 0.501 nM | 
44 | COc1cccc(C(O)(c2cccc(OC)c2)C23CC[N+](CCOCc4ccccc4)(CC2)CC3)c1 | 17 nM |  | 
